# Measured values: ChEMBL document CHEMBL1121802, “Imine analogues of tricyclic antidepressants” (1981)
# Key:
# Type in all cases: functional
# Mus musculus [1] = test: Compound was tested for antidepressant activity by determining the decreased exploratory activity in mice upon oral administration; 12-32
# In short: (§1)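 Mice given test drug orally; 30 min later challenged with tetrabenazine (methanesulfonate) 32 mg/kg ip in 0.05 M KCl pH 2.0. Scored 1 h after test drug for exploratory activity and ptosis; ptosis antagonism = lid closure <50% in both eyes exactly 2 s after placing mouse facing observer. ED50 calculated by Thompson method.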
# Mus musculus [2] = test: The effect on ataxia in mice following oral administration
# In short: (§2)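 Observed at 0.5, 2, 5 and 24 h for ataxia (abnormal gait/imprecise movement), pupil diameter (dissecting microscope, 20×, micrometer), excitement (spontaneous running/jumping) and electroshock protection (corneal electrodes at 2 and 5 h). ED50 by Thompson method.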
# Mus musculus [3] = test: The effect on excitement was measured in mice following oral administration; in short: as §2
# Mus musculus [4] = test: Compound was tested for antidepressant activity by determining the reversal of tetrabenazine-induced ptosis upon oral administration; 7-22; in short: as §1
# Mus musculus [5] = test: The effect on electroshock protection in mice following oral administration; in short: as §2
# Mus musculus [6] = test: The effect on 24-hour mortality in mice following oral administration
# Mus musculus [7] = test: Effect on pupil dilation was measured in mice upon oral administration; in short: as §2
# Mus musculus [8] = test: Compound was tested for antidepressant activity by determining the reversal of tetrabenazine-induced ptosis upon oral administration; 0.7-1.9; in short: as §1
# Mus musculus [9] = test: Compound was tested for antidepressant activity by determining the decreased exploratory activity in mice upon oral administration; 6.0-12.0; in short: as §1
# Mus musculus [10] = test: Antidepressant activity by determining the reversal of tetrabenazine-induced ptosis upon oral administration; in short: as §1
# Mus musculus [11] = test: Compound was tested for antidepressant activity by determining the decreased exploratory activity in mice upon oral administration; 34-158; in short: as §1
# Mus musculus [12] = test: The effect on electroshock protection was measured in mice upon ip administration
# Mus musculus [13] = test: Antidepressant activity by determining the decreased exploratory activity in mice upon oral administration; in short: as §1
# Mus musculus [14] = test: The effect on 24-hour mortality was measured in mice upon ip administration
# Mus musculus [15] = test: The effect on excitement was measured in mice upon ip administration
# Mus musculus [16] = test: The effect on ataxia was measured in mice upon ip administration
# Mus musculus [17] = test: Compound was tested for antidepressant activity by determining the reversal of tetrabenazine-induced ptosis upon oral administration; 27-60; in short: as §1
# Mus musculus [18] = test: Compound was tested for antidepressant activity by determining the reversal of tetrabenazine-induced ptosis upon oral administration; 84-110; in short: as §1
# Mus musculus [19] = test: Compound was tested for antidepressant activity by determining the decreased exploratory activity in mice upon oral administration; in short: as §1
# Mus musculus [20] = test: Compound was tested for antidepressant activity by determining the reversal of tetrabenazine-induced ptosis upon oral administration; 22-53; in short: as §1
# Mus musculus [21] = test: Compound was tested for antidepressant activity by determining the reversal of tetrabenazine-induced ptosis upon oral administration; 3.0-12.0; in short: as §1
# Mus musculus [22] = test: Compound was tested for antidepressant activity by determining the reversal of tetrabenazine-induced ptosis upon oral administration; 1.3-2.7; in short: as §1
# Mus musculus [23] = test: Compound was tested for antidepressant activity by determining the decreased exploratory activity in mice upon oral administration; 4.7-17; in short: as §1
# Mus musculus [24] = test: Compound was tested for antidepressant activity by determining the reversal of tetrabenazine-induced ptosis upon oral administration; 0.5-0.9; in short: as §1
# Mus musculus [25] = test: Compound was tested its antidepressant activity by determining the decreased exploratory activity in mice upon oral administration; 1.1-2.1; in short: as §1
# Mus musculus [26] = test: Compound was tested for its antidepressant activity by determining the decreased exploratory activity in mice upon oral administration; 8.1-15.4; in short: as §1
# Mus musculus [27] = test: Compound was tested for antidepressant activity by determining the decreased exploratory activity in mice upon oral administration; 2.7-4.6
# Mus musculus [28] = test: Compound was tested for antidepressant activity by determining the reversal of tetrabenazine-induced ptosis upon oral administration; 1.1-1.8
Compound,ED50 (Mus musculus [2]) [mg/kg],ED50 (Mus musculus [3]) [mg/kg],ED50 (Mus musculus [5]) [mg/kg],ED50 (Mus musculus [6]) [mg/kg],ED50 (Mus musculus [7]) [mg/kg],other results
CN(C)CC/N=C1\c2ccccc2CNc2ccccc21,36,> 324,> 324,300,36,ED50 (Mus musculus [1]): 20 mg/kg; ED50 (Mus musculus [4]): 12 mg/kg
CCNCCN=C1c2ccccc2C2CC2c2ccccc21 (centres undefined),36,> 324,> 324,200,36,ED50 (Mus musculus [8]): 1.1 mg/kg; ED50 (Mus musculus [9]): 8.4 mg/kg
CN(C)CCN=c1c2ccccc2oc2ccccc12,60,60,> 324,300,> 324,ED50 (Mus musculus [10]): > 125 mg/kg; ED50 (Mus musculus [11]): 73 mg/kg
c1ccc2c(c1)CCc1ccccc1C2=NCCN1CCOCC1,–,–,–,–,100,ED50 (Mus musculus [12]): 300 mg/kg; ED50 (Mus musculus [10]): > 125 mg/kg; ED50 (Mus musculus [13]): > 125 mg/kg; ED50 (Mus musculus [14]): 300 mg/kg; ED50 (Mus musculus [15]): > 324 mg/kg; ED50 (Mus musculus [16]): 200 mg/kg
CN(C)CC/N=C1\c2ccccc2CS(=O)(=O)c2ccccc21,200,200,> 324,> 324,36,ED50 (Mus musculus [13]): > 125 mg/kg; ED50 (Mus musculus [17]): 40 mg/kg
CN(C)CCCN=c1c2ccccc2sc2ccccc12,60,60,> 324,200,60,ED50 (Mus musculus [18]): 96 mg/kg; ED50 (Mus musculus [19]): 125 mg/kg
c1ccc2c(c1)C(=NCCN1CCCCC1)c1ccccc1C1CC21 (centres undefined),12,> 324,> 324,200,> 324,ED50 (Mus musculus [20]): 34 mg/kg; ED50 (Mus musculus [13]): > 125 mg/kg
CN(C)CC/N=C1\c2ccccc2COc2ccccc21,36,> 324,60,200,20,ED50 (Mus musculus [21]): 6 mg/kg; ED50 (Mus musculus [19]): 33 mg/kg
CN(C)CCN=C1c2ccccc2CCc2ccccc21,20,> 324,36,100,20,ED50 (Mus musculus [22]): 1.9 mg/kg; ED50 (Mus musculus [23]): 9 mg/kg
NCCN=C1c2ccccc2C2CC2c2ccccc21 (centres undefined),60,> 324,100,200,100,ED50 (Mus musculus [24]): 0.7 mg/kg; ED50 (Mus musculus [25]): 1.5 mg/kg
CN(C)CC/N=C1\c2ccccc2CCc2ccc(Cl)cc21 (mixture of isomers),20,> 324,60,100,36,ED50 (Mus musculus [10]): 4.9 mg/kg; ED50 (Mus musculus [26]): 11.2 mg/kg
CN(C)CCC=C1c2ccccc2CCc2ccccc21 [AMITRIPTYLINE],14,> 324,43,190,23,ED50 (Mus musculus [27]): 3.5 mg/kg; ED50 (Mus musculus [28]): 1.4 mg/kg
